Reference: ChEMBL document CHEMBL4371057, “Hydroxamic Acid Inhibitors Provide Cross-Species Inhibition of Plasmodium M1 and M17 Aminopeptidases” (J Med Chem, 2019)
Calls of active or inactive are those of the source. The rule behind the calls is not given here.

Assays:
[1] = Selectivity index, ratio of CC50 for HEK293 cells to IC50 for Plasmodium falciparum 3D7; assay type: toxicity; conditions: human, read-out: Ratio CC50/IC50
[2] = Cytotoxicity against HEK293 cells after 72 hrs by resazurin dye based assay; assay type: cell-based; conditions: human
How it was run: (§1)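 HEK293 cells kept in DMEM with 10% FBS. Exposed to compounds for 72 h at 37 °C, 5% CO2, using the same dilution scheme as the parasite assay (top 40 μM). Medium then replaced with 44 μM resazurin, and fluorescence (530/595 nm) read after 5–6 h.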

[3] = Growth inhibition of HEK293 cells at 40 uM after 72 hrs by resazurin dye based assay relative to control; assay type: cell-based; conditions: human, read-out: GI; how it was run: as §1
[4] = Inhibition of Plasmodium vivax C-terminal His6-tagged M1 aminopeptidase (195 to 1097 residues) expressed in Escherichia coli BL21(DE3) preincubated for 20 mins followed by L-leucine-7-amido-4-methylcoumarin addition by Morrison equation analysis
How it was run: (§2)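 Recombinant enzymes (Ni-NTA then size exclusion) were preincubated 20 min with inhibitor in 100 mM Tris-HCl pH 8.0, with 2 mM CoCl2 for Pf-M17 and 1 mM for Pv-M17. Leu-AMC substrate: 20 μM (Pf-M1), 40 μM (Pv-M1), 10 μM (both M17). Read at 37 °C, 355/460 nm, to steady-state velocity. Ki from a Morrison tight-binding fit; biological triplicate from three protein preparations.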

[5] = Growth inhibition of HEK293 cells at 10 uM after 72 hrs by resazurin dye based assay relative to control; assay type: cell-based; conditions: human, read-out: GI; how it was run: as §1
[6] = Selectivity ratio of Ki for Plasmodium falciparum C-terminal His6-tagged M1 aminopeptidase (195 to 1085 residues) expressed in Escherichia coli BL21(DE3) to Ki for Plasmodium vivax C-terminal His6-tagged M1 aminopeptidase (195 to 1097 residues) expressed in Escherichia coli BL21(DE3)
Aminopeptidase N = Aminopeptidase N (Homo sapiens, UniProt P15144); assay: Inhibition of human APN expressed in HEK293 cells preincubated for 10 mins followed by L-leucine-7-amido-4-methylcoumarin addition by fluorescence assay
[7] = target: Neutrophil collagenase (Homo sapiens) (UniProt P22894); assay: Inhibition of MMP8 (unknown origin) preincubated for 1 hr followed by (QF)-24 substrate addition measured at 1 min time interval for 1 hr by fluorescence assay
How it was run: (§3)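 MMPs were activated with 1 mM 4-aminophenylmercuric acetate (50 mM HEPES, 150 mM NaCl, 5 mM CaCl2, pH 7.0, 1 h, rt). 1 μM QF24 was added at 37 °C and read at 320/405 nm every minute for 1 h. IC50 from a four-parameter Hill fit; three independent experiments.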

[8] = system: Insulin-regulated aminopeptidase (Homo sapiens); assay: Inhibition of human IRAP at <200 uM preincubated for 10 mins followed by L-leucine-7-amido-4-methylcoumarin addition by fluorescence assay
Plasmodium falciparum [9] = assay: Antimalarial activity against Plasmodium falciparum 3D7 after 72 hrs by DAPI staining-based confocal imaging analysis; assay type: functional, organism-based; conditions: 3D7, 72 h
How it was run: (§4)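 Exposed to a 16-point dose series (40 μM to 0.4 nM final, 0.4% DMSO) for 72 h at 37 °C in 90% N2/5% CO2/5% O2. DAPI-stained and imaged confocally. Two biological replicates, each with two technical repeats.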

[10] = target: 72 kDa type IV collagenase (Homo sapiens, UniProt P08253); assay: Inhibition of MMP2 (unknown origin) preincubated for 1 hr followed by (QF)-24 substrate addition measured at 1 min time interval for 1 hr by fluorescence assay
[11] = Inhibition of Plasmodium falciparum C-terminal His6-tagged M1 aminopeptidase (195 to 1085 residues) expressed in Escherichia coli BL21(DE3) preincubated for 20 mins followed by L-leucine-7-amido-4-methylcoumarin addition by Morrison equation analysis; how it was run: as §2
[12] = Inhibition of Plasmodium vivax C-terminal His6-tagged M17 aminopeptidase (203 to 621 residues) expressed in Escherichia coli BL21(DE3) preincubated for 20 mins followed by L-leucine-7-amido-4-methylcoumarin addition by Morrison equation analysis; how it was run: as §2
[13] = target: Matrix metalloproteinase-9 (Homo sapiens, UniProt P14780); assay: Inhibition of MMP9 (unknown origin) preincubated for 1 hr followed by (QF)-24 substrate addition measured at 1 min time interval for 1 hr by fluorescence assay
Plasmodium falciparum [14] = assay: Antimalarial activity against Plasmodium falciparum Dd2 after 72 hrs by DAPI staining-based confocal imaging analysis; assay type: functional, organism-based; conditions: Plasmodium falciparum, Dd2, 72 h; read-out: IC50; how it was run: as §4
[15] = Inhibition of Plasmodium falciparum C-terminal His6-tagged M17 aminopeptidase (85 to 605 residues) expressed in Escherichia coli BL21(DE3) preincubated for 20 mins followed by L-leucine-7-amido-4-methylcoumarin addition by Morrison equation analysis; how it was run: as §2
[16] = target: T1, Matrilysin (Homo sapiens) (UniProt P09237); assay: Inhibition of MMP7 (unknown origin) preincubated for 1 hr followed by (QF)-24 substrate addition measured at 1 min time interval for 1 hr by fluorescence assay; how it was run: as §3
T1 sequence (whole entry): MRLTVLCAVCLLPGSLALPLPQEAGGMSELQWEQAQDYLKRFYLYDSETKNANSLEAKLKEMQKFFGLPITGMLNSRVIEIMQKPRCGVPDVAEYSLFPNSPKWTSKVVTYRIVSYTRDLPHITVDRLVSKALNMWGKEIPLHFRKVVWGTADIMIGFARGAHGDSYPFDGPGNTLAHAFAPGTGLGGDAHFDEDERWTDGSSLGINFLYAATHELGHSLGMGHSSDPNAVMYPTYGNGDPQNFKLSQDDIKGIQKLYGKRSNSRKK

Plasmodium falciparum [17] = assay: (§5) Reversible inhibition of Plasmodium falciparum C-terminal His6-tagged M17 aminopeptidase (85 to 605 residues) expressed in Escherichia coli BL21(DE3) assessed as enzyme activity recovery at 150 uM preincubated followed by compound washout for 5 hrs and subsequent L-leucine-7-amido-4-methylcoumarin substrate addition by fluorescence assay
How it was run: (§6)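 Pf-M17 (20 μM) was incubated overnight at 4 °C with 150 μM compound, 150 μM bestatin, 2 mM EDTA, or buffer (50 mM HEPES pH 8, 300 mM NaCl). It was then washed by repeated 10-fold concentration/dilution for up to 7 h, incubated 10 min in 1 mM MnCl2, 100 mM Tris pH 8.0, given 25 μM Leu-AMC (final), and fluorescence followed for 30 min.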

Plasmodium falciparum [18] = assay: as §5, with “for 7” for “for 5”, “assay relative to control” for “assay”; set-up: scale not given: the % may be the effect or the level left; how it was run: as §6

Sequence of 72 kDa type IV collagenase (P08253 whole entry, the tested form may be a part): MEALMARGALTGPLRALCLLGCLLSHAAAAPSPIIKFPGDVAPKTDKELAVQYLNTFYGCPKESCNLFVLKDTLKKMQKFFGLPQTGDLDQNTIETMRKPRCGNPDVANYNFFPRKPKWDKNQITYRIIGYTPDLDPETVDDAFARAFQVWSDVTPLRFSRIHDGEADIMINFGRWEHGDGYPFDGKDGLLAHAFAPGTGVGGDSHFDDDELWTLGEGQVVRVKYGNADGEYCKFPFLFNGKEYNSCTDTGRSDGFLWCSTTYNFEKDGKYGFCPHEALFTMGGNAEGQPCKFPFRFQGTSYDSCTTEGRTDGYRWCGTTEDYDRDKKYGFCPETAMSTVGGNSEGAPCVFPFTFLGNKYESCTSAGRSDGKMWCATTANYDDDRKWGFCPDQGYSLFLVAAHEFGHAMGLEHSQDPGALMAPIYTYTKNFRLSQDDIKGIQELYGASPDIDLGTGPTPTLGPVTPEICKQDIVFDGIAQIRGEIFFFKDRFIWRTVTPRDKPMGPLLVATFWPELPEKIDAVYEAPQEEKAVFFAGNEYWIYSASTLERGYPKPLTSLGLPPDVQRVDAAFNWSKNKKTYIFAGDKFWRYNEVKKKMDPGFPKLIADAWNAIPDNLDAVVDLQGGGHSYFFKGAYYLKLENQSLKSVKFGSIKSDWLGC
Sequence of Aminopeptidase N (P15144 whole entry): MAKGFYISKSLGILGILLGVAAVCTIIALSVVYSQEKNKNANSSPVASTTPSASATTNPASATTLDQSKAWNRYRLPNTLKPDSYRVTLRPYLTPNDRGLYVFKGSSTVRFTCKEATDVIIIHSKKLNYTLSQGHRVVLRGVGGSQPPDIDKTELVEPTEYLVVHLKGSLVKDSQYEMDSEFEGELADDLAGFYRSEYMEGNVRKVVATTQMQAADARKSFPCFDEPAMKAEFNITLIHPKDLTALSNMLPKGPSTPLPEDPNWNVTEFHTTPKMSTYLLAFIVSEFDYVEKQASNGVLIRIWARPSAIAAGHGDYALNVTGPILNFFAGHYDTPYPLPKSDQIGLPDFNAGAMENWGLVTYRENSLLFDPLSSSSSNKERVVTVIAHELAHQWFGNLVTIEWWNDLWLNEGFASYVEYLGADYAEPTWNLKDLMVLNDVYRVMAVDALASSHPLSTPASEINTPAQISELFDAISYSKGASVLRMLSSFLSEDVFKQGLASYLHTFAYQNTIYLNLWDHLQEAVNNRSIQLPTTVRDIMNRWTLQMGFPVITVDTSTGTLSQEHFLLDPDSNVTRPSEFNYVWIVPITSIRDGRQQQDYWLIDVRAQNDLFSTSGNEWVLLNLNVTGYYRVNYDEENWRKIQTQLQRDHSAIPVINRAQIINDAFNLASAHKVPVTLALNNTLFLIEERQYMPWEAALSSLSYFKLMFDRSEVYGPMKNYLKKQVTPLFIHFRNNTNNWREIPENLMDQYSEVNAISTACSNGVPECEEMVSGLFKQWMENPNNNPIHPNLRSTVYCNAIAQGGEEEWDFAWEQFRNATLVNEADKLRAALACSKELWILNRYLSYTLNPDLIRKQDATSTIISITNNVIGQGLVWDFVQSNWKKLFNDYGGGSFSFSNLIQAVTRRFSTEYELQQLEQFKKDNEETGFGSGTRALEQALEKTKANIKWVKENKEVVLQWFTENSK
Sequence of Matrix metalloproteinase-9 (P14780 whole entry): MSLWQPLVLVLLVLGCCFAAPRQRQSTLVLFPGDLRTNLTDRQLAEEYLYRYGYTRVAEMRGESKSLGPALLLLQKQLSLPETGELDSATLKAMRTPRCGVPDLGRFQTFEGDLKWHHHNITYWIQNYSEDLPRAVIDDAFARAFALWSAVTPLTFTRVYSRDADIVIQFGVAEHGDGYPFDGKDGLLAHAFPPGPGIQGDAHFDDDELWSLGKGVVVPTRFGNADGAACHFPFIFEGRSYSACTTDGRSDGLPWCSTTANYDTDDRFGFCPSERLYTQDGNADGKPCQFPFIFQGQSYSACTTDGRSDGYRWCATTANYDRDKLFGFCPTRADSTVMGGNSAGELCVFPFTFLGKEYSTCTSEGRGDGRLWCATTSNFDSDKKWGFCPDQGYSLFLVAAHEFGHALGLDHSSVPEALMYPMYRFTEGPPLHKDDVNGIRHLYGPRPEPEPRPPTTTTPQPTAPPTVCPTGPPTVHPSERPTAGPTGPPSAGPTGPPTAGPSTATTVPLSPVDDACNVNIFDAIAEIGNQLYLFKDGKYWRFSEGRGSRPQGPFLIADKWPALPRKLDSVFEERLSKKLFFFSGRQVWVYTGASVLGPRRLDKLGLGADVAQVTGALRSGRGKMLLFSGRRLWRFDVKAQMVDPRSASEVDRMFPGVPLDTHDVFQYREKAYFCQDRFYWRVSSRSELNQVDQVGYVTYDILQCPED
Sequence of Neutrophil collagenase (Homo sapiens) (P22894 101-467 limits assumed): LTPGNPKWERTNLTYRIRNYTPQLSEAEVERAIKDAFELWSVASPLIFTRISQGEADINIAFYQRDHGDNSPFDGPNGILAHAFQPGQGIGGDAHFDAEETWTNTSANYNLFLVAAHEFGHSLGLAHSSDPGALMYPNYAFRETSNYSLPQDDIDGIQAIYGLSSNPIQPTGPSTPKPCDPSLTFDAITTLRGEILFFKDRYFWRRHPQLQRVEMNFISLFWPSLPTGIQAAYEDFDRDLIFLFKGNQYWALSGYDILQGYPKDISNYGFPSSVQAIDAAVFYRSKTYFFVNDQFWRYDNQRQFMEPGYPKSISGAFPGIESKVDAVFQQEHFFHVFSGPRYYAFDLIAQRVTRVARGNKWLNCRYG

| Structure (SMILES) | selectivity ratio [1] | CC50 at 72 h [2] | inhibition at 72 h, 40 µM [3] | Ki [4] | inhibition at 72 h, 10 µM [5] | Ratio Ki [6] | Ki (Aminopeptidase N) | inhibition [7] | inhibition [8] | IC50 (Plasmodium falciparum [9]) | IC50 [10] | Ki [11] | Ki [12] | IC50 [13] | IC50 (Plasmodium falciparum [14]) | Ki [15] | inhibition [16] | inhibition (Plasmodium falciparum [17]) | Activity (Plasmodium falciparum [18]) |
| --- | --- | --- | --- | --- | --- | --- | --- | --- | --- | --- | --- | --- | --- | --- | --- | --- | --- | --- | --- |
| CC(C)(C)CC(=O)NC(C(=O)NO)c1ccc(-c2cc(F)c(F)c(F)c2)cc1 (centres undefined) | ≥ 1370 | ≥ 20 µM | 98.4% | 0.00639 µM | 4.8% | 42.1 | 0.3 µM | Active | inactive | 0.0146 µM | 17 µM | 0.269 µM | 0.0036 µM | > 1000 µM | 0.0138 µM | 0.101 µM | Active | – | – |
| O=C(NO)C(NC(=O)C12CC3CC(CC(C3)C1)C2)c1ccc(-c2cc(F)c(F)c(F)c2)cc1 (centres undefined) | ≥ 56 | – | 42.9% | 0.122 µM | 2.1% | 1.1 | – | – | – | 0.357 µM | – | 0.137 µM | 0.0186 µM | – | 0.313 µM | 0.0289 µM | – | Active | 20% |
